Data reported in ChEMBL document CHEMBL4480410, “Targeting the MKK7-JNK (Mitogen-Activated Protein Kinase Kinase 7-c-Jun N-Terminal Kinase) Pathway with Covalent Inhibitors” (J Med Chem, 2019).
Converted amounts (≈) assume the structure as drawn. The source made the active and inactive calls. No cut-off for these calls is given here.

Legend:
[1] = target: Ribosomal protein S6 kinase (Homo sapiens) (UniProt P51812+Q9UBS0+O75676+Q15349+O75582+P23443+Q9UK32+Q15418); test: Inhibition of SK6 (unknown origin) at 1 uM by proQinase-based assay relative to control; type: protein assay
[2] = target: T1, Dual specificity mitogen-activated protein kinase kinase 7 (Homo sapiens) (UniProt O14733); test: Covalent binding affinity to MKK7 (unknown origin) assessed as formation of covalent bond with Cys218 residues by MS/MS analysis
T1 sequence (whole entry): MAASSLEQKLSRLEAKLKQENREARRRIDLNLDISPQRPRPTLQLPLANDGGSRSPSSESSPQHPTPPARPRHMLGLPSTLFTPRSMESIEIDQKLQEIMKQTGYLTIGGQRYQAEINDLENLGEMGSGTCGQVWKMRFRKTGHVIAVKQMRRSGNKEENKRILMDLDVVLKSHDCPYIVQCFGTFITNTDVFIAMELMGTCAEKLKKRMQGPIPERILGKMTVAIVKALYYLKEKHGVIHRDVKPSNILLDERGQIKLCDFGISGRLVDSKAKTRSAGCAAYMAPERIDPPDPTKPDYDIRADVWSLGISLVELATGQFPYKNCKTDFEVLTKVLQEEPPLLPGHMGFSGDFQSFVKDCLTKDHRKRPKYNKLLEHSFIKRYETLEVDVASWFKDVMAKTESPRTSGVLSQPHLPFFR
Procedure, shortened: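 Protein at 1 mg/mL incubated with 2-fold molar excess of compound, 30 min on ice, then denatured and run on 15% SDS gel. Band excised, reduced with 50 mM DTT (1 h, 37 °C), alkylated with 55 mM iodoacetamide (1 h, 20 °C), digested with 0.1 mg/mL trypsin 20 h at 30 °C, acidified with TFA. Analysed by ion-trap MS/MS.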

[3] = Kinetic solubility of the compound in Hepes buffer at pH 7.4 after 90 mins; type: physicochemical; conditions: read-out: Kinetic_solubility
Procedure, shortened: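 Compound diluted from 10 mM DMSO stock to 500 µM final in 50 mM Hepes, pH 7.4, shaken 90 min at room temperature. Filtered through 0.2 µm PVDF, then OD scanned 250–500 nm in 10 nm steps. Solubility taken from AUC, normalized to a dilution in acetonitrile.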

[4] = Apparent permeability across basolateral to apical side in human Caco2 cells at 5 uM after 2 hrs by transwell membrane based assay; type: ADME, cell-based, Caco-2; conditions: Caco-2
Procedure, shortened: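 10 mM DMSO stock diluted to 5 µM final in HBSS pH 7.4; 2 h at 37 °C, 5% CO2 on Caco-2 monolayers grown 21 days on transwell membranes.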

[5] = target: T2, Tyrosine-protein kinase JAK3 (Homo sapiens) (UniProt P52333); test: Inhibition of JAK3 (unknown origin) at 1 uM by proQinase-based assay relative to control
T2 sequence (whole entry): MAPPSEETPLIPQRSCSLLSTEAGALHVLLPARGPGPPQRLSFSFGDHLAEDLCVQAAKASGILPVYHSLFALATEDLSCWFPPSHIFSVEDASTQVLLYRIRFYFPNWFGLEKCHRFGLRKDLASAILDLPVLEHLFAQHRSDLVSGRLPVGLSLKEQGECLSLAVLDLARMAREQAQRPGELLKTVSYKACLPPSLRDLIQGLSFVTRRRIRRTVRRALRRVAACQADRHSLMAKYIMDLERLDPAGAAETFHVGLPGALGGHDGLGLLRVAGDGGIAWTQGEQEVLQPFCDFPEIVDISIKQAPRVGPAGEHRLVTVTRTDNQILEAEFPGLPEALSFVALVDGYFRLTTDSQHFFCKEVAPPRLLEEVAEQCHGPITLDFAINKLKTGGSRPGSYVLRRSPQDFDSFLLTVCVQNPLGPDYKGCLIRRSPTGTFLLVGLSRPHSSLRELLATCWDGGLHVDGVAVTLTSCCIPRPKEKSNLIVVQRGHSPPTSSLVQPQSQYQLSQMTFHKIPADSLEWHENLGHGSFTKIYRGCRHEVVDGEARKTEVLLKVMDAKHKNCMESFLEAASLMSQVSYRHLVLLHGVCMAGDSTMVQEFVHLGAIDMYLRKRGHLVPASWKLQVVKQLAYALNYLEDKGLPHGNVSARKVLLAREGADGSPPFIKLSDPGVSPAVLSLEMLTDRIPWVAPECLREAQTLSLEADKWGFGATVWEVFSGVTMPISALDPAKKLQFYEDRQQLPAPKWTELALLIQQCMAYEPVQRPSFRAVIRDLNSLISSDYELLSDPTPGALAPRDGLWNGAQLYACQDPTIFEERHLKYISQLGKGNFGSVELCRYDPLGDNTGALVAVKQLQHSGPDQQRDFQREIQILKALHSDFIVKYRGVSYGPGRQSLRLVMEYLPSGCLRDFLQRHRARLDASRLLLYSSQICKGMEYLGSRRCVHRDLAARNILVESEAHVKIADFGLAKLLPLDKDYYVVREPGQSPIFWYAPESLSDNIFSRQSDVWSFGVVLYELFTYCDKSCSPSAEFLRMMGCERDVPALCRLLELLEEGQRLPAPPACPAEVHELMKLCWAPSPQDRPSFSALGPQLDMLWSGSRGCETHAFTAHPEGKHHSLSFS

[6] = Apparent permeability across basolateral to apical side in MDCK2-MDR1 cells at 10 uM after 2 hrs by transwell membrane based assay; type: ADME, cell-based, Canis lupus familiaris; conditions: dog, MDCK-MDR1
Procedure, shortened: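 Compound at 10 µM in HBSS added to apical or basolateral side of MDCKII-MDR1 monolayer, 2 h at 37 °C. Both sides quantified by LC-MS/MS; Papp A–B or B–A from receiver concentration and volume, time, membrane area and initial donor concentration.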

[7] = target: T3, Tyrosine-protein kinase ITK/TSK (Homo sapiens) (UniProt Q08881); test: Inhibition of ITK (unknown origin) at 1 uM by proQinase-based assay relative to control
T3 sequence (whole entry): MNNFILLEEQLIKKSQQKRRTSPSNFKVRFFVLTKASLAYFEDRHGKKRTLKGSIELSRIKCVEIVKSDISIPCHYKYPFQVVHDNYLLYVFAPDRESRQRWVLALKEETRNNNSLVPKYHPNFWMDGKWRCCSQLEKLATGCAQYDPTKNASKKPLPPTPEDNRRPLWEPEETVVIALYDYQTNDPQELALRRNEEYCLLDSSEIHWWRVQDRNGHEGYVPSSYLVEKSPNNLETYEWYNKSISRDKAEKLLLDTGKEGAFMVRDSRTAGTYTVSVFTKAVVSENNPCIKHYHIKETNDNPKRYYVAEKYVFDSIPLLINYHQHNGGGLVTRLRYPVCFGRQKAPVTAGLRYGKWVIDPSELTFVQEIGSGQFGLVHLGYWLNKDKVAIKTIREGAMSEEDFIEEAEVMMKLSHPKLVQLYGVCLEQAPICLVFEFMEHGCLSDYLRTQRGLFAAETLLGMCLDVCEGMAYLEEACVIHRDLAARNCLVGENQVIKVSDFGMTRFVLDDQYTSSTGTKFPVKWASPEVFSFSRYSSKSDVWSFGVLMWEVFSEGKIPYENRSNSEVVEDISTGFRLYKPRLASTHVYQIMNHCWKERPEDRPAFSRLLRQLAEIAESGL

SMILES: C=CC(=O)N1CCC[C@@H](n2nc(-c3cn(-c4ccc(C(C)=O)cc4)nn3)c3c(N)ncnc32)C1
- inhibition [1]: > 50%
- Activity [2]: Active
- solubility kinetic at 1.5 h [3]: 8 µM (≈ 3.66 µg/mL)
- Papp B→A at 2 h, 5 µM [4]: 13 ×10⁻⁶ cm/s
- inhibition [5]: > 50%
- Papp B→A at 2 h, 10 µM [6]: 4 ×10⁻⁶ cm/s
- inhibition [7]: > 50%
